Assay [1] concerns the target T1, Metabotropic glutamate receptor 5 (Homo sapiens, UniProt P41594). Description: Positive allosteric modulation of human mGluR5 expressed in recombinant HEK293 cells by FLIPR assay. It counts as cell-based. The essentials:
(§1)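 HEK293 cells recombinantly expressing human mGluR5 were seeded at 2×10^4 cells/well on poly-D-lysine. They were incubated overnight at 37 °C in glutamate/glutamine-free medium, then loaded for 1 h at 37 °C with calcium 5 dye containing 3 U/ml glutamic pyruvic transaminase and 3 mM sodium pyruvate. Calcium flux was read by FLIPR.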

Assay [2] concerns the target T1, Metabotropic glutamate receptor 5. Description: Negative allosteric modulation of human mGluR5 expressed in recombinant HEK293 cells by FLIPR assay. Type of assay: cell-based. The settings on record: for inhibition: concentration not given here. A digest of the protocol:
as §1

The EC50 is the midpoint of the concentration-response curve. As usually defined, the Emax is the maximal effect, on the per cent scale that the assay sets. As usually defined, the IC50 is the concentration that gives 50% inhibition. One may read the inhibition as how much of the control response was suppressed. With `O=C(C1CCC1)N1CC(c2nc(-c3cccc(Cl)c3)no2)C1`, in assay [1], the EC50 was above 10 µM and the Emax was -7%. In assay [2], the IC50 stood at 1.5 µM and the inhibition came to 75%.

In the case of `O=C(c1ccc(Cl)cc1)N1CC(c2nc(-c3cccc(F)c3)no2)C1`, in assay [1], the Activity is 82%, the EC50 came out at 2.5 µM and the Emax turned out to be 62%. The IC50 in assay [2] is above 10 µM.

As for `Cc1cccc(-c2noc([C@@H]3CCN3C(=O)c3ccccc3F)n2)c1`, in assay [1], the EC50 is above 10 µM and the Emax amounted to 6.2%. Moreover, in assay [2], the 50% inhibitory concentration (IC50) was determined as 1.8 µM and the inhibition was found to be 58%.

As to `O=C(N1CCC(F)CC1)N1CC(c2nc(-c3cccc(Cl)c3)no2)C1`, in assay [1], the Activity was found to be 61%, the EC50 was determined as 0.99 µM and the Emax came to 41%. Besides, the IC50 in assay [2] was above 10 µM.

As to `Cc1cccc(-c2noc(C3CN(C(=O)C4CCC(C)CC4)C3)n2)c1` (stereo not drawn), in assay [1], the Activity stood at 49%, the EC50 was determined as 0.97 µM and the Emax was 68%. The half-maximal inhibitory concentration (IC50) in assay [2] is above 10 µM.

Turning to `O=C(C1CCCCC1)N1CC(c2nc(-c3cccc(Cl)c3)no2)C1`, in assay [1], the Activity came to 35%, the EC50 came out at 0.52 µM and the Emax was determined as 43%. The IC50 in assay [2] was above 10 µM.

Regarding `Cc1cccc(-c2noc(C3CN(C(=O)C4CCC(C(F)(F)F)CC4)C3)n2)c1` (stereo not drawn), in assay [1], the EC50 came to 1 µM and the Emax was found to be 36%. In addition, in assay [2], the IC50 is above 10 µM and the inhibition amounted to 3%.

Turning to `Cc1cccc(-c2noc(C3CN(C(=O)C4CCOC4)C3)n2)c1` (stereo not drawn), in assay [1], the EC50 was above 10 µM and the Emax was -7%. In assay [2], the IC50 amounted to 1.3 µM and the inhibition was found to be 80%.

With `O=C(Cc1cccc(F)c1)N1CC[C@H]1c1nc(-c2cccc(F)c2)no1`, in assay [1], the Activity is 75%, the EC50 was 2.4 µM and the Emax was found to be 52%. For the same compound, in assay [2], the IC50 is above 10 µM.

Take `COC1CCCN(C(=O)N2CC(c3nc(-c4cccc(Cl)c4)no3)C2)C1` (stereo not drawn): in assay [1], the EC50 is above 10 µM and the Emax was -14%. Also, in assay [2], the IC50 stood at 1.83 µM and the inhibition was 80%.

In the case of `Cc1cccc(-c2noc(C3CN(S(=O)(=O)c4ccc(F)cc4)C3)n2)c1`, in assay [1], the EC50 is above 10 µM and the Emax turned out to be 6%. In assay [2], the IC50 was found to be 0.95 µM and the inhibition worked out at 74%.

On to `O=C(c1ccc(F)cc1)N1CC(c2nc(-c3cccc(F)c3)no2)C1`, for which, in assay [1], the Activity came to 6%, the EC50 is 2.4 µM and the Emax turned out to be 40%. Further, in assay [2], the IC50 was above 10 µM.

Take `Cc1cccc(-c2noc(C3CN(C(=O)C4CCOCC4)C3)n2)c1`: in assay [1], the EC50 is above 10 µM and the Emax was -2%. For the same compound, in assay [2], the IC50 came out at 1.8 µM and the inhibition is 74%.

For the compound `O=C(N1CCCCC1)N1CC(c2nc(-c3cccc(Cl)c3)no2)C1`, in assay [1], the Activity is 87%, the EC50 turned out to be 0.37 µM and the Emax came to 44%. Besides, the IC50 in assay [2] is above 10 µM.

As to `O=C(N1CCCCCC1)N1CC(c2nc(-c3cccc(Cl)c3)no2)C1`, in assay [1], the Activity worked out at 41%, the concentration giving a half-maximal response (EC50) amounted to 0.047 µM and the Emax amounted to 44%. Further, the IC50 in assay [2] was above 10 µM.

Take `O=C(C1CCCO1)N1CC(c2nc(-c3cccc(Cl)c3)no2)C1` (stereo not drawn): in assay [1], the 50% effective concentration (EC50) is above 10 µM and the Emax was -3%. Also, in assay [2], the IC50 was determined as 0.89 µM and the inhibition turned out to be 79%.

`CC1CCCN(C(=O)N2CC(c3nc(-c4cccc(Cl)c4)no3)C2)C1` (stereo not drawn): in assay [1], the EC50 was above 10 µM and the Emax was 6%. In assay [2], the IC50 is 3.4 µM and the inhibition turned out to be 69%.

As for `CC1CCN(C(=O)N2CC(c3nc(-c4cccc(Cl)c4)no3)C2)C1` (stereo not drawn), in assay [1], the EC50 was above 10 µM and the Emax was determined as 88%. In assay [2], the IC50 was above 10 µM and the inhibition amounted to 80%.

For `Cc1cccc(-c2noc([C@@H]3CCN3C(=O)c3ccc(C#N)cc3)n2)c1`, in assay [1], the EC50 is above 10 µM and the Emax was 88%. For the same compound, in assay [2], the IC50 is 1.4 µM and the inhibition was found to be 72%.

Turning to `Cc1cccc(-c2noc(C3CN(C(=O)c4ccc(Cl)cc4)C3)n2)c1`, in assay [1], the Activity was determined as 6.3%, the EC50 was determined as 7.1 µM and the Emax amounted to 33%. The IC50 in assay [2] is above 10 µM.

On to `O=C(c1ccccc1F)N1CC(c2nc(-c3cccc(Cl)c3)no2)C1`, for which, in assay [1], the EC50 was above 10 µM and the Emax is -12%. In assay [2], the half-inhibitory concentration (IC50) came out at 0.67 µM and the inhibition came to 86%.

In the case of `Cc1cccc(-c2noc(C3CN(C(=O)c4ccc(F)cc4)C3)n2)c1`, in assay [1], the EC50 turned out to be 1.4 µM and the Emax was 32%. In addition, in assay [2], the IC50 is above 10 µM and the inhibition is 50%.

On to `Cc1cccc(-c2noc([C@@H]3CCN3C(=O)c3ccc(F)c(F)c3)n2)c1`, for which, in assay [1], the Activity is 92%, the half-maximal effective concentration (EC50) worked out at 1.5 µM and the Emax is 51%. For the same compound, the IC50 in assay [2] was above 10 µM.

In the case of `O=C(c1cccc(F)c1)N1CC(c2nc(-c3cccc(Cl)c3)no2)C1`, in assay [1], the EC50 is above 10 µM and the Emax was -12%. Moreover, in assay [2], the IC50 turned out to be 0.78 µM and the inhibition turned out to be 87%.

Turning to `O=C(Cc1ccc(F)cc1)N1CC[C@H]1c1nc(-c2cccc(F)c2)no1`, in assay [1], the Activity came out at 12%, the EC50 came out at 1.2 µM and the Emax turned out to be 29%. Further, in assay [2], the IC50 is above 10 µM.

For the compound `O=C([C@H]1CC2CCC1C2)N1CC(c2nc(-c3ccccc3)no2)C1` (stereo partly drawn), in assay [1], the half-maximal effective concentration (EC50) was found to be 0.12 µM and the Emax was found to be 160%.

On to `O=C(N1CCCC(F)C1)N1CC(c2nc(-c3cccc(Cl)c3)no2)C1` (stereo not drawn), for which, in assay [1], the Activity turned out to be 81%, the EC50 was determined as 0.2 µM and the Emax turned out to be 51%. In addition, the IC50 in assay [2] was above 10 µM.

In the case of `Cc1cccc(-c2noc(C3CN(C(=O)C4CCCC(C)C4)C3)n2)c1` (stereo not drawn), in assay [1], the Activity was 19%, the EC50 came out at 0.5 µM and the Emax came to 46%. Moreover, the IC50 in assay [2] was above 10 µM.

For the compound `Cc1cccc(-c2noc(C3CN(C(=O)C4CCCCC4)C3)n2)c1`, in assay [1], the Activity stood at 20%, the EC50 stood at 0.95 µM and the Emax was determined as 45%. In addition, the IC50 in assay [2] was above 10 µM.

`O=S(=O)(c1ccc(Cl)cc1)N1CC(c2nc(-c3cccc(Cl)c3)no2)C1`: in assay [1], the EC50 is above 10 µM and the Emax was 7%. Further, in assay [2], the half-inhibitory concentration (IC50) worked out at 0.17 µM and the inhibition was found to be 79%.

In the case of `CC1CCC(C(=O)N2CC(c3nc(-c4cccc(Cl)c4)no3)C2)CC1` (stereo not drawn), in assay [1], the Activity was 120%, the EC50 came out at 1.5 µM and the Emax turned out to be 75%. Also, the IC50 in assay [2] was above 10 µM.

As for `O=S(=O)(c1ccc(F)cc1)N1CC(c2nc(-c3cccc(Cl)c3)no2)C1`, in assay [1], the EC50 is above 10 µM and the Emax is -7%. Also, in assay [2], the IC50 amounted to 0.13 µM and the inhibition worked out at 85%.

On to `O=C([C@@H]1CC2CCC1C2)N1CC(c2nc(-c3cccc(Cl)c3)no2)C1` (stereo partly drawn), for which, in assay [1], the EC50 was 0.098 µM and the Emax worked out at 66%.

In the case of `O=C(C1CCCCC1)N1CC(c2nc(-c3cccc(F)c3)no2)C1`, in assay [1], the Activity was 19%, the concentration giving a half-maximal response (EC50) worked out at 1 µM and the Emax stood at 46%. In assay [2], the IC50 was above 10 µM.

As to `CC1CCN(C(=O)N2CC(c3nc(-c4cccc(Cl)c4)no3)C2)CC1`, in assay [1], the EC50 was found to be 0.865 µM and the Emax amounted to 66%. In assay [2], the IC50 is above 10 µM.

`Cc1cccc(S(=O)(=O)N2CC(c3nc(-c4cccc(Cl)c4)no3)C2)c1`: in assay [1], the EC50 was above 10 µM and the Emax was -2%. In assay [2], the IC50 was 0.39 µM and the inhibition was 82%.

Consider `CC1CCC(C(=O)N2CC(c3nc(-c4cccc(F)c4)no3)C2)CC1` (stereo not drawn), for which, in assay [1], the Activity stood at 11%, the EC50 is 2.2 µM and the Emax was found to be 47%. In assay [2], the IC50 is above 10 µM.

On to `O=C(C1CCC(C(F)(F)F)CC1)N1CC(c2nc(-c3cccc(F)c3)no2)C1` (stereo not drawn), for which, in assay [1], the Activity came out at 37%, the EC50 was found to be 0.68 µM and the Emax was 56%. In addition, the IC50 in assay [2] is above 10 µM.

Turning to `Cc1ccc(S(=O)(=O)N2CC(c3nc(-c4cccc(C)c4)no3)C2)cc1`, in assay [1], the EC50 was above 10 µM and the Emax amounted to 1%. Moreover, in assay [2], the IC50 worked out at 0.67 µM and the inhibition was 80%.

`Cc1cccc(-c2noc(C3CN(C(=O)C4CCC(F)(F)CC4)C3)n2)c1`: in assay [1], the Activity stood at 3%, the EC50 was 0.59 µM and the Emax worked out at 36%. Moreover, the IC50 in assay [2] was above 10 µM.

Consider `Cc1cccc(-c2noc(C3CN(C(=O)c4cccc(F)c4)C3)n2)c1`, for which, in assay [1], the EC50 was above 10 µM and the Emax was 15%. In assay [2], the IC50 worked out at 2.1 µM and the inhibition stood at 62%.

Regarding `O=C(C1CCC(C(F)(F)F)CC1)N1CC(c2nc(-c3cccc(Cl)c3)no2)C1` (stereo not drawn), in assay [1], the Activity is 5%, the EC50 is 1 µM and the Emax stood at 40%. Besides, the IC50 in assay [2] is above 10 µM.

As to `Cc1cccc(-c2noc([C@@H]3CCN3C(=O)Cc3ccc(F)cc3)n2)c1`, in assay [1], the Activity was found to be 30%, the EC50 was determined as 1.9 µM and the Emax is 24%. In addition, the IC50 in assay [2] is above 10 µM.

As to `O=C([C@H]1CC2CCC1C2)N1CC(c2nc(-c3cccc(Cl)c3)no2)C1` (stereo partly drawn), in assay [1], the EC50 was found to be 0.074 µM and the Emax is 120%.

Turning to `O=C([C@@H]1CC2CCC1C2)N1CC(c2nc(-c3cccc(F)c3)no2)C1` (stereo partly drawn), in assay [1], the EC50 came out at 0.1 µM and the Emax came out at 110%.

Turning to `O=C([C@@H]1CC2CCC1C2)N1CC(c2nc(-c3ccccc3)no2)C1` (stereo partly drawn), in assay [1], the EC50 was determined as 0.4 µM and the Emax was 88%.

For the origin of these results see ChEMBL document CHEMBL2150889, “Azetidinyl oxadiazoles as potent mGluR5 positive allosteric modulators” (Bioorg Med Chem Lett, 2012).
